Inconclusive results are not listed. The source made the active and inactive calls.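 Rule for the calls: active = compound whose replicate-averaged normalized fluorescence ratio fell more than 5 SD below the agonist-stimulated control mean; inactive = the rest, inconclusive results apart.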
Biological target: Short transient receptor potential channel 6 (Mus musculus) (UniProt Q61143)
Assay: TRPC6 inhibition by TRPC4 inhibitor analogs, SAR follow-up, selectivity assay for selective TRPC4 inhibitor project, HEK293 cells, membrane potential dye, single concentration (AID 492981)
Details: membrane potential dye fluorescence, at 10 µM, stronger effect = higher value
Method in brief: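 Test system: HEK293 cells expressing mouse TRPC6 channel; also added: ECmax acetylcholine; times: dye loading 45 min at room temperature, compound preincubation 110 s; signal: kinetic fluorescence reading of membrane potential dye; read-out: integrated fluorescence ratio inhibition versus positive controls; repeats: at least duplicate wells per compound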

Sequence of Short transient receptor potential channel 6 (Mus musculus) (Q61143 whole entry, looked up): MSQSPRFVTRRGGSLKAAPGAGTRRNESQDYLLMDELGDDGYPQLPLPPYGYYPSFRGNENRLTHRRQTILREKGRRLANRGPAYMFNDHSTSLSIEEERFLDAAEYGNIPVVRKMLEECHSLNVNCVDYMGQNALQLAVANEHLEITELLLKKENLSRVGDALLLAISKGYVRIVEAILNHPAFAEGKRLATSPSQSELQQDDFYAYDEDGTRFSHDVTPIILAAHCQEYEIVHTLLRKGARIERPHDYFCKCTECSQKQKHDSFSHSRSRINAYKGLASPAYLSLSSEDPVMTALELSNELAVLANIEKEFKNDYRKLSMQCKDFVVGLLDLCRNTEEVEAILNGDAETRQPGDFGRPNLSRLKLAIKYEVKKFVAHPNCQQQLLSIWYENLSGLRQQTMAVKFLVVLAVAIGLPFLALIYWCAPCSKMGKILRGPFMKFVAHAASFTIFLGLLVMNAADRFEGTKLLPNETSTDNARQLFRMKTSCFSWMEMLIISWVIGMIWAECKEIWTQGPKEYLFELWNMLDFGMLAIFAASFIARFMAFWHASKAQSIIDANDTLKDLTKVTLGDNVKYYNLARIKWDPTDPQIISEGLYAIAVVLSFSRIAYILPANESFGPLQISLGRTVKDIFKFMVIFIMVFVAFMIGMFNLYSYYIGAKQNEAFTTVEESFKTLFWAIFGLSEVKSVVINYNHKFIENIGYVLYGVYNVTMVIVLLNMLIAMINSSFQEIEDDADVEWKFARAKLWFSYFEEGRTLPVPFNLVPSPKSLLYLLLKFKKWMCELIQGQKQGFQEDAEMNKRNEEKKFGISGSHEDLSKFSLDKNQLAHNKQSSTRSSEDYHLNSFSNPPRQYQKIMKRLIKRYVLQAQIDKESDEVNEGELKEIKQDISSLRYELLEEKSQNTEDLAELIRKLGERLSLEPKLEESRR

| SMILES | inhibition |
| --- | --- |
| Cc1cc(N2CCCC2)nc2ccccc12 | 57.9% |
| Cc1cc(N2CCCC(O)C2)nc2ccccc12 (stereo not drawn) | 26.7% |
| Cc1ccnc(N2CCCC2)c1 | -27.6% (inactive) |
| Cc1cc(N2CCC[C@@H]2C)nc2ccccc12 | 47.6% |
| Cc1cc(N2CCC(C)CC2)nc2ccccc12 | 13.6% (inactive) |
| Cc1cc(N2CC(C)CC(C)C2)nc2ccccc12 (stereo not drawn) | 16.4% (inactive) |
| Cc1cc(N(C)CCN(C)C)nc2ccccc12 | 18.1% (inactive) |
| COc1ccccc1N1CCN(c2cc(C)c3ccccc3n2)CC1 | 11.7% (inactive) |
| FC(F)(F)c1cc(N2CCCCC2)nc2ccccc12 | -6.62% (inactive) |
| Cc1cc(N2CCN(CC3CCCO3)CC2)nc2ccccc12 (stereo not drawn) | 14.3% (inactive) |
| Cc1cc(N2CCN(c3ncccn3)CC2)nc2ccccc12 | 6.28% (inactive) |
| Cc1cc(N2CCOc3ccccc32)nc2ccccc12 | 13.7% (inactive) |
| Cc1cc(N2CCC(N3CCOCC3)CC2)nc2ccccc12 | 44.8% |
| c1ccc(-c2cc(N3CCCC3)nc3ccccc23)cc1 | 2.24% (inactive) |
| Cc1cc(N2CCN(C)CC2)nc2ccccc12 | 2.9% (inactive) |
| COCCN(C)c1cc(C)c2ccccc2n1 | 22.2% (inactive) |
| Cc1cc(N2CCCCC2)nc2ccc(F)cc12 | 3.78% (inactive) |

| SMILES | inhibition |
| --- | --- |
| Cc1cc(N2CCCC2)nc2c(C)cccc12 | 33.9% (inactive) |
| COc1ccc(N2CCN(c3cc(C)c4ccccc4n3)CC2)cc1 | 15.5% (inactive) |
| Cc1cc(N2CCNCC2)nc2ccccc12 | 37.2% |
| Cc1cc(N2CCN(c3ccncc3)CC2)nc2ccccc12 | 61.2% |
| Cc1ccnc(N2CCCCC2)n1 | -9.81% (inactive) |
| FC(F)(F)c1cc(N2CCCC2)nc2ccccc12 | 11.5% (inactive) |
| CCN(CC)c1cc(C)c2ccccc2n1 | 9.79% (inactive) |
| CCc1ccc2nc(N3CCCCC3)cc(C)c2c1 | 13.6% (inactive) |
| Cc1cc(N2CCN(c3ccccc3C#N)CC2)nc2ccccc12 | 0.71% (inactive) |
| Cc1ccnc(N2CCCCC2)c1 | -2.93% (inactive) |
| Cc1cc(N2CCCCC2)nc2c(C)cccc12 | 3.23% (inactive) |
| c1ccc(-c2cc(N3CCCCC3)nc3ccccc23)cc1 | 19.4% (inactive) |
| Cc1cc(N2CCOCC2)nc2ccccc12 | 2.35% (inactive) |
| Cc1cc(N2CCCCC2)nc2ccccc12 | 42.7% |
| Cc1ccnc(N2CCCC2)n1 | -6.71% (inactive) |
| Cc1ccc2nc(N3CCCCC3)cc(C)c2c1 | 37.5% (inactive) |
